CSC inhib: blocks cancer stem cells; cancer stem cell-like cells viability, luminescence; 1.1% of 300,000 active; inhibition, % at 7.5 µM; AID 2717; in the data active means inhibition above about 75%; tested in HMLE shEcad cells
T cruzi repl: blocks replication of Trypanosoma cruzi; T. cruzi beta-gal in NIH3T3, luminescence, 90 h; inhibition, % (concentration not given with the values); 1.4% of 300,000 active; AID 1885;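 active means mean inhibition across valid replicates above about 55%, limit read from the data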;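 further: signal also drops with host cell toxicity which is not excluded here; 0% = plate median of DMSO wells and 100% = zero luminescence signal; higher percent means less beta-gal luminescence so fewer parasites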
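Incubation – ≥90 h infection period, 3 h prior cell attachment · System – NIH/3T3 fibroblasts plus reporter T. cruzi · Doses – compound pinned at 50 nL/well, DMSO · Read-out basis – percent inhibition of parasite-derived β-gal signal · Signal – luminescent β-galactosidase signal after 60 min lysis · Also added – 5000 T. cruzi trypomastigotes/well · Medium – Low-serum DMEM with 2% FBS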
SKKanGAS inh: inhibitors of SKKanGAS S. pyogenes growth in kanamycin (SK-promoter or general growth effect). BacTiter-Glo, 6 h. inhibition, % at 7.5 µM. 1.3% of 300,000 active. AID 1662;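 active means mean replicate score, as percent of positive control median, at least 50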;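 further: strain carries kanamycin resistance gene driven by streptokinase promoter and grows in 40 µg/ml kanamycin; loss of luminescence reflects streptokinase promoter inhibition or plain growth inhibition; 0% = median of DMSO wells and 100% = positive control at its reference dose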
aSyn UTR inh: 5' untranslated region of α-synuclein, MLPCN primary screen; alpha-synuclein 5'UTR reporter, inhibitor activity; inhibition, % (tested at 7.5 µM); 0.82% of 300,000 active; in the data active means inhibition above about 60%;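 further: H4 neuroglioblastoma cells stably carrying SNCA 5'UTR luciferase fusion; 0% = DMSO wells and 100% = positive control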
Mdm2 MdmX PPI: disrupts the human Mdm2-MdmX interaction | 3% of 330,000 active | SaOS-2 split-luciferase Mdm2/MdmX complementation, luminescence | O15151+Q00987 | AID 485346 | inhibition, % at 8 µM;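 active means inhibition of at least 50% at 8 µM in the primary screen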
* marks the source's active call; other numbers are inactive results; ? = inconclusive; . = no result shown. Only some compounds are listed: those with a hit (about 5.4% of all), similar ones and a draw of the others.

SMILES	CSC inhib	T cruzi repl	SKKanGAS inh	aSyn UTR inh	Mdm2 MdmX PPI
COc1cccc(NC(=O)C/C(C)=N/NC(=O)c2ccccc2Cl)c1	20	-3	4	19	5
C/C(=N\NC(=O)C(C)n1nc(C)c([N+](=O)[O-])c1C)c1ccccc1O (centres undefined)	15	27	2	78*	40
COc1ccc(/C=C/C(=O)NC(=S)NNC(=O)c2c(-c3ccccc3)noc2C)cc1	5	-7	89*	5	27
O=S(=O)(N/N=C1/CC(c2ccccc2)Oc2ccccc21)c1ccc(Br)cc1 (centres undefined)	89*	6	36	-51	-2
Cc1ccc(S(=O)(=O)N2CCOCC2)cc1C(=O)OCC(=O)c1c(N)n(C)c(=O)n(C)c1=O	6	.	.	.	15
COC(=O)c1ccccc1NC(=O)CN(c1ccc(C)cc1)S(C)(=O)=O	-6	13	-2	12	2
CCc1sc(C(=O)Nc2nccs2)cc1C	15	12	59*	-123	-135
COc1ccc(OC)c(NC(=O)COC(=O)CCCN2C(=O)c3ccccc3C2=O)c1	10	-13	-5	8	-6
COc1ccc(CCC(=O)N2CCN(C(=O)c3ccccc3)CC2)cc1	-7	3	-5	11	-17
CC(C)Cc1ccc(CN2CCCC(NC(=O)CCn3cnnn3)C2)cc1 (centres undefined)	-6	56*	3	-13	11
CC(C)COC(=O)c1cccc2c1-c1ccccc1/C2=N\O	120*	6	74*	37	44
Cc1ccc(NC(=S)N/N=C/c2c(Cl)cccc2Cl)c(C)c1	101*	-1	20	46	36
O=S(=O)(NCc1ccccc1)c1ccc(Cl)cc1	.	3	7	14	21
Cc1cccc(Nc2cc(C)c3c(O)cccc3n2)c1C	62	46	-3	-101	43
C/C(=N\NC1=N[C@H]2CS(=O)(=O)C[C@H]2S1)c1ccccc1	-11	-13	-4	3	-13
COc1ccc(-c2cc(-c3cc(C)ccc3O)[nH]n2)cc1	0	-8	?	-249	-63
CN(C)Cc1c(C(C)(C)O)[nH]c2ccc(C(F)(F)F)cc12	-8	.	.	.	16
C/C(=N/NC(=O)CNC(=O)C(c1ccccc1)c1ccccc1)c1ccco1	-8	11	55*	-3	29
CCCC(=O)OCCNc1cc(Sc2nccn2C)c2nonc2c1[N+](=O)[O-]	50	61*	10	-1	.
O=C(Cc1ccc(Cl)cc1)NNC(=O)C(=O)NC1CCCCC1	-1	.	.	.	0
Cc1c(C(=O)Nc2ccc(Cl)cc2)c2ccccn2c1C(=O)c1ccc([N+](=O)[O-])cc1	-3	66*	7	3	15
CCN(c1ccccc1)S(=O)(=O)c1ccc(C(=O)Nc2ccncc2)cc1	-14	48	-1	-29	34
COc1ccc(C(=O)NCC(=O)OCC(=O)N2N=C(c3ccc(Cl)cc3)CC2c2ccco2)cc1OC (centres undefined)	7	-5	76*	25	-2
CCC(C(=O)Nc1ccc(S(=O)(=O)Nc2ncccn2)cc1)c1ccccc1 (centres undefined)	-13	6	0	-7	6
COc1ccccc1C(NC(C)=O)c1c(O)ccc2ccc(O)cc12 (centres undefined)	-2	10	13	13	16
SMILES	CSC inhib	T cruzi repl	SKKanGAS inh	aSyn UTR inh	Mdm2 MdmX PPI
N#CC1(NC(=O)COc2cccnc2[N+](=O)[O-])CCCCC1	-17	.	.	.	-3
Cc1ccc(-c2csc3nc[nH]c(=S)c23)cc1	10	37	34	-8	10
CN(C(=O)CSc1nc2scc(-c3ccccc3)c2c(=O)[nH]1)c1ccccc1	-10	.	.	.	15
CCn1c(=O)c2cc(C(=O)NCCC(C)C)sc2c2ccccc21	32	5	11	-19	47
Cc1cc(C(N)=O)c2ccccc2n1	-8	-17	2	2	14
COc1cc(C(=O)NC(=S)Nc2cccc3nc(C)ccc23)cc(OC)c1OC	4	-1	4	-17	48
O=C(Nc1cc2ccccc2oc1=O)c1ccccc1	-4	-14	6	74*	-8
CCCCC(=O)Nc1ccc(C(=O)NNC(=S)NC(=O)c2cccs2)cc1	3	-17	67*	-45	23
COc1ccc(-n2c(C)cc(/C=C3\SC(=S)N(Cc4ccco4)C3=O)c2C)cc1	30	26	6	3	.

Compound activity from PubChem.
